Results published in ChEMBL document CHEMBL4725451, “Discovery of Tricyclic Xanthines as Agonists of the Cannabinoid-Activated Orphan G-Protein-Coupled Receptor GPR18” (ACS Med Chem Lett, 2020).
pEC50, pIC50: −log10 of the molar value. Activity calls are given as the source filed them. No cut-off for these calls is given here.

Tests used:
[1] = biological target: T1, G-protein coupled receptor 55 (Homo sapiens, UniProt Q9Y2T6); test: Agonist activity at Prolink1-tagged human GPR55 receptor expressed in CHO cells assessed as induction of beta-arrestin recruitment after 90 mins by beta-galactosidase based topcount luminescence analysis; format: cell-based
[2] = biological target: T1, G-protein coupled receptor 55; test: Antagonist activity at Prolink1-tagged human GPR55 receptor expressed in CHO cells assessed as inhibition of lysophosphatidylinositol-induced beta arrestin recruitment at 10 uM after 90 mins by beta-galactosidase based topcount luminescence analysis relative to control; format: functional, cell-based
Method in brief: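 GPR55-expressing CHO cells, β-arrestin complementation luminescence. Percent inhibition by test compound at 10 μM of the response to 1 μM LPI.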

[3] = biological target: T2, N-arachidonyl glycine receptor (Homo sapiens) (UniProt Q14330); test: Agonist activity at Prolink1-tagged human GPR18 receptor expressed in CHO cells assessed as induction of beta-arrestin recruitment at 10 uM after 90 mins by beta-galactosidase based topcount luminescence analysis relative to control; format: cell-based
T2 sequence (whole entry): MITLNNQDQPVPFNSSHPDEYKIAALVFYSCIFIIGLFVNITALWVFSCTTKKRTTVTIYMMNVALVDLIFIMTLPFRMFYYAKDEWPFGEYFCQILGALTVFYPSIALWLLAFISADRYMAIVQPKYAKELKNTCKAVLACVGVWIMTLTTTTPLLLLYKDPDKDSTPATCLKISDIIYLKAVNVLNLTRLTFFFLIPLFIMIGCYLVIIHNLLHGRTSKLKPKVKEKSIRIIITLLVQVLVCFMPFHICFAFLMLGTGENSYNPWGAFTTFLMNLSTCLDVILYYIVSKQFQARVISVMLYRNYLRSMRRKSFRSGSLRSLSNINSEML
Method in brief: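 CHO cells stably expressing human GPR18, β-arrestin enzyme-complementation assay with luminescence read-out. Test compound at 10 μM single concentration; signal normalized to that of 10 μM Δ9-THC.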

[4] = biological target: T3, N-arachidonyl glycine receptor (Homo sapiens, UniProt Q14330); test: (§1) Agonist activity at Prolink1-tagged human GPR18 receptor expressed in CHO cells assessed as induction of beta-arrestin recruitment after 90 mins by beta-galactosidase based topcount luminescence analysis; format: cell-based
T3 sequence (Q14330 whole entry): T2 sequence (whole entry)

[5] = biological target: T1, G-protein coupled receptor 55; test: Antagonist activity at Prolink1-tagged human GPR55 receptor expressed in CHO cells assessed as inhibition of lysophosphatidylinositol-induced beta arrestin recruitment after 90 mins by beta-galactosidase based topcount luminescence analysis; format: functional, cell-based
[6] = biological target: T3, N-arachidonyl glycine receptor; test: Antagonist activity at Prolink1-tagged human GPR18 receptor expressed in CHO cells assessed as inhibition of THC-induced beta arrestin recruitment after 90 mins by beta-galactosidase based topcount luminescence analysis; format: functional, cell-based
[7] = biological target: T1, G-protein coupled receptor 55; test: Agonist activity at Prolink1-tagged human GPR55 receptor expressed in CHO cells assessed as induction of beta-arrestin recruitment at 10 uM after 90 mins by beta-galactosidase based topcount luminescence analysis relative to control; format: cell-based
Method in brief: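 CHO cells stably expressing GPR55, β2-arrestin recruitment detected by enzyme complementation and luminescence. Compounds tested at 10 μM; effect normalized to signal from 1 μM LPI.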

[8] = biological target: Cannabinoid receptor 1 (Homo sapiens) (UniProt P21554); test: Displacement of [3H]CP55,940 from human CB1 receptor expressed in CHO cell membranes after 2 hrs by liquid scintillation analysis
Method in brief: (§2)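 CB receptor radioligand binding: test compound at 10 μM single concentration, scored for displacement of a CB-specific radioligand and for any increase in bound radioligand.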

[9] = biological target: Cannabinoid receptor 2 (Homo sapiens) (UniProt P34972); test: Displacement of [3H]CP55,940 from human CB2 receptor expressed in CHO cell membranes after 2 hrs by liquid scintillation analysis; method in brief: as §2
[10] = biological target: T2, N-arachidonyl glycine receptor (Homo sapiens); test: Agonist activity at Prolink1-tagged human GPR18 receptor expressed in CHO cells assessed as increase in beta-arrestin recruitment at 1 uM in presence of THC at lower concentrations after 90 mins by beta-galactosidase based topcount luminescence analysis; format: cell-based; conditions: filed as agonist
Method in brief: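 GPR18-CHO β-arrestin recruitment assay. Fixed agonist at 1 μM combined with a THC concentration–response series. Means of three independent experiments in duplicate.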

[11] = biological target: T2, N-arachidonyl glycine receptor (Homo sapiens); test: Agonist activity at Prolink1-tagged human GPR18 receptor expressed in CHO cells assessed as induction of beta-arrestin recruitment after 90 mins in presence of 10 uM THC by beta-galactosidase based topcount luminescence analysis relative to control; format: cell-based
Method in brief: (§3)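 β-Arrestin recruitment in CHO cells expressing human GPR18. Agonist concentration–response curves recorded in the presence of fixed Δ9-THC (3 μM or 10 μM). Means of three independent experiments, each in duplicate.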

[12] = biological target: T2, N-arachidonyl glycine receptor (Homo sapiens); test: as §1, with “recruitment by measuring maximum inhibition of 2-(3-(6-(4-chlorophenoxy)hexyloxy)benzylidene)-6,7-dihydro-2H-imidazo[2,1-b][1,3]thiazin-3(5H)-one at 1 uM” for “recruitment”; format: cell-based; conditions: filed as agonist
Method in brief: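 Human GPR18 stably expressed in CHO cells, β-arrestin enzyme complementation. Antagonist concentration-inhibition curves run against a fixed 1 μM agonist stimulus. IC50 and maximal inhibition derived from curves; means of three independent experiments, each in duplicate.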

[13] = biological target: T2, N-arachidonyl glycine receptor (Homo sapiens); test: Agonist activity at Prolink1-tagged human GPR18 receptor expressed in CHO cells assessed as effect on induction of beta-arrestin recruitment after 90 mins in presence of 3 to 20 uM […] antagonist 2-(3-(6-(4-chlorophenoxy)hexyloxy)benzylidene)-6,7-dihydro-2H-imidazo[2,1-b][1,3]thiazin-3(5H)-one by beta-galactosidase based topcount luminescence analysis; format: cell-based; conditions: filed as agonist
[14] = biological target: T2, N-arachidonyl glycine receptor (Homo sapiens); test: Agonist activity at Prolink1-tagged human GPR18 receptor expressed in CHO cells assessed as induction of beta-arrestin recruitment after 90 mins in presence of 3 uM THC by beta-galactosidase based topcount luminescence analysis; format: cell-based; method in brief: as §3

T1 sequence (Q9Y2T6 whole entry): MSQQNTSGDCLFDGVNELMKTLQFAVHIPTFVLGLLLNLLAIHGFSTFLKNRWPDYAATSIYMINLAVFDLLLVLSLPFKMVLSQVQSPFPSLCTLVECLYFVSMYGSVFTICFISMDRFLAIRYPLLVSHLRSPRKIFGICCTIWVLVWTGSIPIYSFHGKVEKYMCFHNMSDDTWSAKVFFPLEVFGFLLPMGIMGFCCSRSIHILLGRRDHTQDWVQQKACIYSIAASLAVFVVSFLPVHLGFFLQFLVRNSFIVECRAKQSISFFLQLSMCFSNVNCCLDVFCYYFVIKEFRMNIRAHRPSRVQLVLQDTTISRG
Sequence of Cannabinoid receptor 2 (Homo sapiens) (P34972 whole entry): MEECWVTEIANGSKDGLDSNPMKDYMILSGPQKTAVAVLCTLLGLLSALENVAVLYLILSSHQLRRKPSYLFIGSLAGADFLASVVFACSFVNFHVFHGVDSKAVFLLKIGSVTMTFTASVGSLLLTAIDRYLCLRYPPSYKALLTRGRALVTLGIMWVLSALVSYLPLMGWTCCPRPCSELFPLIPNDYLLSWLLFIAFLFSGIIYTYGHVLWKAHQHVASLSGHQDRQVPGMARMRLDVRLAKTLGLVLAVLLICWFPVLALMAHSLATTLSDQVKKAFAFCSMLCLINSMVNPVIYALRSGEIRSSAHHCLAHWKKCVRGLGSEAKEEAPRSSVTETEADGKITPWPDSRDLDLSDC
Sequence of Cannabinoid receptor 1 (Homo sapiens) (P21554 whole entry): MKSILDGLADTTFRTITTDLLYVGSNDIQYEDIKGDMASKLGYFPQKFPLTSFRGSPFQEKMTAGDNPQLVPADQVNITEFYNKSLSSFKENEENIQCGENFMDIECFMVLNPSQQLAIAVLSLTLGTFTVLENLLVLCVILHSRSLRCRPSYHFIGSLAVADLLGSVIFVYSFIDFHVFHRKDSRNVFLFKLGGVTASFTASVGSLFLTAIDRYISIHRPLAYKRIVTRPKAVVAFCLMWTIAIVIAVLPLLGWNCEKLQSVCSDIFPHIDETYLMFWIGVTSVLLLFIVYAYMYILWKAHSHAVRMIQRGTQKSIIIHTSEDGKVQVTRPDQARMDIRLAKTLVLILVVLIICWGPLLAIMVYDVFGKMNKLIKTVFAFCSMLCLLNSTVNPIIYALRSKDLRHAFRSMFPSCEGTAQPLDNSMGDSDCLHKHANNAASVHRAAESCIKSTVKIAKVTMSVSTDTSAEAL

| SMILES | pEC50 [1] | inhibition [2] | Activity [3] | pEC50 [4] | pIC50 [5] | pIC50 [6] | Activity [7] | Activity [8] | Activity [9] | Activity [10] | inhibition [11] | inhibition [12] | Activity [13] | Activity [14] | Activity ([3]; filed as agonist) |
| --- | --- | --- | --- | --- | --- | --- | --- | --- | --- | --- | --- | --- | --- | --- | --- |
| COc1ccc(CCN2CCCn3c2nc2c3c(=O)n(C)c(=O)n2C)cc1OC | < 5.00 | 32% | -39% | < 5.00 | < 5.00 | < 5.00 | 15% | – | – | – | – | – | – | – | – |
| Cn1c(=O)c2c(nc3n2CCCN3CCc2c[nH]c3ccccc23)n(C)c1=O | < 5.00 | 20% | – | 6.25 | < 5.00 | – | -5% | inactive | inactive | Active | inactive | 65% | Active | inactive | – |
| CCN(CC)CCN1CCCn2c1nc1c2c(=O)n(C)c(=O)n1C | < 5.00 | -3% | 39% | < 5.00 | < 5.00 | < 5.00 | 4% | – | – | – | – | – | – | – | – |
| CCCCC/C=C\C/C=C\C/C=C\C/C=C\CCCC(=O)NCC(=O)O [ARACHIDONOYL GLYCINE] | – | – | – | < 5.00 | – | < 5.00 | – | – | – | – | – | – | – | – | – |
| Cn1c(=O)c2c(nc3n2CCCN3Cc2ccc(Cl)cc2)n(C)c1=O | < 5.00 | 1% | 6% | < 5.00 | < 5.00 | < 5.00 | -9% | – | – | – | – | – | – | – | – |
| CCCn1c(=O)c2c(nc3n2CCCN3CCc2c[nH]c3ccccc23)n(CCC)c1=O | < 5.00 | -4% | -12% | < 5.00 | < 5.00 | < 5.00 | – | – | – | – | – | – | – | – | – |
| CCCCCc1cc(O)c2c(c1)OC(C)(C)[C@@H]1CCC(C)=C[C@@H]21 [DRONABINOL] | < 5.00 | – | – | – | – | – | -4% | – | – | – | – | – | – | – | – |
| COc1ccc(CCN2CCCn3c2nc2c3c(=O)n(C)c(=O)n2C)cc1 | < 5.00 | – | -2% | < 5.00 | < 5.00 | < 5.00 | -6% | – | – | – | – | – | – | – | – |
| Cn1c(=O)c2c(nc3n2CCCN3CCc2ccc(Cl)cc2)n(C)c1=O | < 5.00 | – | 14% | < 5.00 | < 5.00 | < 5.00 | 10% | – | – | – | – | – | – | – | – |
| CCCCCN1CCCn2c1nc1c2c(=O)n(C)c(=O)n1C | < 5.00 | – | -1% | < 5.00 | < 5.00 | < 5.00 | 10% | – | – | – | – | – | – | – | – |
| C=C(C)[C@@H]1CCC(C)=C[C@H]1c1c(O)cc(O)cc1CCCCC | < 5.00 | 33% | – | < 5.00 | < 5.00 | < 5.00 | 7% | – | – | – | – | – | – | – | – |
| Cn1c(=O)c2c(nc3n2CCCN3CCc2ccccc2)n(C)c1=O | < 5.00 | -10% | 2% | < 5.00 | < 5.00 | < 5.00 | 16% | – | – | – | – | – | – | – | – |
| CCCCN1CCCn2c1nc1c2c(=O)n(C)c(=O)n1C | < 5.00 | 34% | 26% | < 5.00 | < 5.00 | < 5.00 | -4% | – | – | – | – | – | – | – | – |
| COCCN1CCCn2c1nc1c2c(=O)n(C)c(=O)n1C | < 5.00 | -4% | – | < 5.00 | < 5.00 | < 5.00 | 18% | – | – | – | – | – | – | – | 40% |
| Cn1c(=O)c2c(nc3n2CCN3CCc2c[nH]c3ccccc23)n(C)c1=O | < 5.00 | – | – | – | < 5.00 | – | – | – | – | – | – | – | – | – | – |
| Cn1c(=O)c2c(nc3n2CCN3c2ccc(O)cc2)n(C)c1=O | < 5.00 | – | 22% | < 5.00 | < 5.00 | < 5.00 | 13% | – | – | – | – | – | – | – | – |
| CCN1CCCn2c1nc1c2c(=O)n(C)c(=O)n1C | < 5.00 | 17% | 2% | < 5.00 | < 5.00 | < 5.00 | -16% | – | – | – | – | – | – | – | – |
| Cn1c(=O)c2c(nc3n2CCCCN3CCc2c[nH]c3ccccc23)n(C)c1=O | < 5.00 | – | – | – | < 5.00 | – | – | – | – | – | – | – | – | – | – |
